The term inhibition denotes the change of the read-out against control, counted positive when it falls. For orientation: IC50 means the concentration that gives 50% inhibition.

One assay relates to Prunus dulcis. The experiment in a line: Inhibition of beta-glucosidase from almond at 1 mM at pH 5. The gist of the method: (§1)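 Glycosidase panel of commercial enzymes assayed at each enzyme's optimal pH with compound at 1 mM; percentage inhibition of enzyme activity calculated.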
For a further assay, the system named is U-266. Kind of assay: Cytotoxicity against human U266 cells after 72 hrs by colorimetric assay. It counts as functional, cell-based. The settings on record: Homo sapiens, U-266, 72 h; read-out: IC50. The gist of the method: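 Cells grown in McCoy's medium (adherent lines) or RPMI-1640 (U266), each with 10% FBS, L-glutamine and antibiotics, at 37 °C in 5% CO₂. Compound dissolved as a 100 mM DMSO stock, final DMSO ≤0.4%. Cells were exposed for 72 h across a 10^-2 to 400 µM range. Viability was read by CellTiter 96 Aqueous (2–4 h incubation, absorbance 490 nm). Triplicate wells; IC50 from curve fitting.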

Assay [1] has as its system SK-BR-3. The experiment in a line: Cell cycle arrest in human SKBR3 cells by accumulation of cells at G1 phase at 50 uM after 48 hrs by propidium iodide-staining based flow cytometry (reference value: 54%). It counts as functional. In general terms: In flow cytometry, cells or beads pass a laser one at a time.
Assay [2] relates to SK-BR-3. Kind of assay: Cell cycle arrest in human SKBR3 cells by accumulation of cells at S phase at 50 uM after 48 hrs by propidium iodide-staining based flow cytometry (reference value: 30%). The format is functional.
For assay [3], the system named is SK-BR-3. The experiment in a line: Cell cycle arrest in human SKBR3 cells by accumulation of cells at G2/M phase at 50 uM after 48 hrs by propidium iodide-staining based flow cytometry (reference value: 16%). The format is functional.
In assay [4] the test system is SK-BR-3. The experiment in a line: Cell cycle arrest in human SKBR3 cells by accumulation of cells at G1 phase at 100 uM after 48 hrs by propidium iodide-staining based flow cytometry (reference value: 54%). It counts as functional.
The subject of assay [5] is SK-BR-3. Kind of assay: Cell cycle arrest in human SKBR3 cells by accumulation of cells at G2/M phase at 100 uM after 48 hrs by propidium iodide-staining based flow cytometry (reference value: 16%). The format is functional.
Assay [6] has as its system SK-BR-3. Kind of assay: Cell cycle arrest in human SKBR3 cells by accumulation of cells at G1 phase at 200 uM after 48 hrs by propidium iodide-staining based flow cytometry (reference value: 54%). The format is functional.
The subject of assay [7] is SK-BR-3. Kind of assay: Decrease in hTERT mRNA level in human SKBR3 cells at 50 uM after 12 hrs by TLDA. The format is functional, cell-based. The gist of the method:
(§2)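 SKBR3 and MCF7 cells seeded at 2 × 10⁵ per well, treated 12 h with 50 µM compound (DMSO stock); total RNA extracted, cDNA made with random hexamers, gene expression profiled by TaqMan low-density arrays (qPCR, duplicate per gene). Normalised to RPLP0; fold change versus DMSO vehicle-treated cells, calculated as 2^-ΔΔCT.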

The test system of assay [8] is SK-BR-3. The experiment in a line: Increase in CDKN1C mRNA level in human SKBR3 cells at 50 uM after 12 hrs by TLDA. The format is functional, cell-based. The gist of the method: as §2
Assay [9] can be described thus: Cytotoxicity in human multiple myeloma cells assessed as viable cells at 200 uM after 24 hrs by annexin V/propidium iodide staining based flow cytometry (reference value: 48.2%). The format is functional. The following applies: Multiple myeloma cell, read-out: Activity.
Assay [10] is described as follows: Cytotoxicity in human multiple myeloma cells assessed as early apoptotic cells at 50 uM after 24 hrs by annexin V/propidium iodide staining based flow cytometry (reference value: 0.1%). The format is functional, Multiple myeloma cell.
Assay [11] is described as follows: Cytotoxicity in human multiple myeloma cells assessed as early apoptotic cells at 100 uM after 24 hrs by annexin V/propidium iodide staining based flow cytometry (reference value: 0.1%). The format is functional, Multiple myeloma cell.
Assay [12] is described as follows: Cytotoxicity in human multiple myeloma cells assessed as late apoptotic/necrotic cells at 50 uM after 24 hrs by annexin V/propidium iodide staining based flow cytometry (reference value: 9.1%). It counts as functional, Multiple myeloma cell.
Assay [13] is described as follows: Cytotoxicity in human multiple myeloma cells assessed as late apoptotic/necrotic cells at 100 uM after 24 hrs by annexin V/propidium iodide staining based flow cytometry (reference value: 9.1%). The format is functional, Multiple myeloma cell.
Assay [14] is described as follows: Cytotoxicity in human multiple myeloma cells assessed as pre-necrotic cells at 200 uM after 24 hrs by annexin V/propidium iodide staining based flow cytometry (reference value: 42.1%). The format is functional, Multiple myeloma cell.
The nature of assay [15]: Cytotoxicity in human B-CLL assessed as viable cells at 100 uM after 24 hrs by annexin V/propidium iodide staining based flow cytometry (reference value: 65.8 to 78%). The format is functional. The following applies: read-out: Activity.
Assay [16] is described as follows: Cytotoxicity in human B-CLL assessed as early apoptotic cells at 50 uM after 24 hrs by annexin V/propidium iodide staining based flow cytometry (reference value: 3.6 to 20.2%). It counts as functional.
A short description of assay [17]: Cytotoxicity in human B-CLL assessed as late apoptotic/necrotic cells at 50 uM after 24 hrs by annexin V/propidium iodide staining based flow cytometry (reference value: 10 to 14.7%). It counts as functional.
Assay [18] is described as follows: Cytotoxicity in human B-CLL assessed as pre-necrotic cells at 50 uM after 24 hrs by annexin V/propidium iodide staining based flow cytometry (reference value: 1.3 to 3.7%). The format is functional.
In assay [19] the target is T1, Beta-galactosidase (Aspergillus oryzae) (UniProt Q2U7N3).
T1 sequence (whole entry): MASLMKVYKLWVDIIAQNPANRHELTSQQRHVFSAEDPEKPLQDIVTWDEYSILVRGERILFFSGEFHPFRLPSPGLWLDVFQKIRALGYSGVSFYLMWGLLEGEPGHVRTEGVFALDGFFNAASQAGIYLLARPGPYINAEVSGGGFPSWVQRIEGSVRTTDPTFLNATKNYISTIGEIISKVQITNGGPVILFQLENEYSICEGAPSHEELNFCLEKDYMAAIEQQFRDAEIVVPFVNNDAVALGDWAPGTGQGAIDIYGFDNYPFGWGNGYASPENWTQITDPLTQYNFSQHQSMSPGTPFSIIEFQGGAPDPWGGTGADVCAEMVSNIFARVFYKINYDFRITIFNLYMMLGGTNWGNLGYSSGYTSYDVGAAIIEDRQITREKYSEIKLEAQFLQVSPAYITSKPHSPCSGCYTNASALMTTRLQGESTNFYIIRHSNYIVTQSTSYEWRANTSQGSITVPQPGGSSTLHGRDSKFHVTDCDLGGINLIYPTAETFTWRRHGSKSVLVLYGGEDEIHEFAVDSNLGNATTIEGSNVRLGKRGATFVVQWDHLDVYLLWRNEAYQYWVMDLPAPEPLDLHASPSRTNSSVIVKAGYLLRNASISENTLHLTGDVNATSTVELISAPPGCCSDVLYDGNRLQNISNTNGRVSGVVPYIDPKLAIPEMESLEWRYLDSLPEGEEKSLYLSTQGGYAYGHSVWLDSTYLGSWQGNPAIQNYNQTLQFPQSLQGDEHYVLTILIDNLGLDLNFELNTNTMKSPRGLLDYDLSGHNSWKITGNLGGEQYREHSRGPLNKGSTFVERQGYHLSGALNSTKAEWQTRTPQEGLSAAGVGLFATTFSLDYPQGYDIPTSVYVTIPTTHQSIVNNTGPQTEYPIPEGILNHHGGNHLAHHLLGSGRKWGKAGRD
Kind of assay: Inhibition of beta-galactosidase from Aspergillus oryzae at 1 mM at pH 4. The gist of the method:
as §1

Calls of active or inactive are those of the source. No cut-off for these calls is given here.

For `OC[C@H](NC[C@H]1NC[C@H](O)[C@@H]1O)c1ccc(-c2ccc(C(F)(F)F)cc2)cc1`, the inhibition in the assay with Prunus dulcis is 50%; in [19] it was less than 10%. Further, the IC50 in the assay on U-266 was determined as 50 µM. For the same molecule, the Activity with SK-BR-3 [1] stood at 57%; in the assay on SK-BR-3 [2] it was 30%; in the assay on SK-BR-3 [3], 13%; in the assay on SK-BR-3 [4], 48%; with SK-BR-3 [5], 43%; in the assay with SK-BR-3 [6] it was 42%. For the same molecule, the Activity in assay [10] was 2.3%; in assay [11] it was 2.6%; in assay [12], 37.9%; in [13] it was 52.6%; in assay [14], 21.3%; in [16], 11.3%. Besides, the Activity was 10.1% in assay [17] and 0.8% in [18]. The result in the assay on SK-BR-3 [7] and in the assay with SK-BR-3 [8] was Active. The viability at 200 µM in [9] is 3%. The viability at 100 µM in assay [15] amounted to 5.1%.

The record behind these values is ChEMBL document CHEMBL1157882, “Novel 2-[(benzylamino)methyl]pyrrolidine-3,4-diol derivatives as alpha-mannosidase inhibitors and with antitumor activities against hematological and solid malignancies” (Bioorg Med Chem, 2010).
